KCNK3 block: human KCNK3 channel inhibition, primary screen. O14649. CHO-KCNK3 thallium flux, FluxOR fluorescence; active compounds read low. B-score at 10 µM. actives 0.84% (n = 340,000). AID 602410;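 active = B-score under library mean minus 4 SD, starting fluorescence ratio at most library mean plus 5 SD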;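 also: more negative B-score means stronger inhibition of thallium flux through KCNK3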
KCNQ1 inh: inhibitors of human KCNQ1 potassium channel; CHO-K1 KCNQ1, FluxOR thallium flux fluorescence; active compounds read high; B-score at 10 µM; actives 1.3% (n = 310,000); AID 2642;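 active = compounds whose thallium flux B-score, printed positive for inhibition, exceeds three library SD while starting fluorescence stays within three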;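 also: channel opened by potassium depolarization with thallium stimulus after 20 min compound exposure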
KCNQ1 act: human KCNQ1 channel potentiation or activation. B-score at 10 µM. P51787. AID 2648. CHO-K1 KCNQ1, thallium flux FluxOR fluorescence; active compounds read high. actives 0.35% (n = 310,000);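 active = fluorescence ratio B-score, a plate-corrected score, at least three library SD, with initial intensity B-score within 5 SD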
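Assay system: CHO-K1 cells stably expressing KCNQ1. Medium: assay buffer for compound exposure, DMSO matched across wells. Timing: 37 °C overnight plating, 90-min dark dye load, 20-min compound pretreatment. Signal: kinetic FluxOR fluorescence, 10 s baseline plus 110 s post-stimulus.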
KCNK9 block: human KCNK9 channel inhibition; HEK293 KCNK9, FluxOR thallium flux fluorescence; active compounds read low; Q9NPC2; AID 488922; B-score at 10 µM; actives 1.2% (n = 310,000);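 active = ratio B-score over 3 SD below the library mean, with starting fluorescence within 5 SD of its mean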;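 also: negative B-score means less thallium flux so channel inhibition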
Target sequence (Q9NPC2 whole entry, looked up): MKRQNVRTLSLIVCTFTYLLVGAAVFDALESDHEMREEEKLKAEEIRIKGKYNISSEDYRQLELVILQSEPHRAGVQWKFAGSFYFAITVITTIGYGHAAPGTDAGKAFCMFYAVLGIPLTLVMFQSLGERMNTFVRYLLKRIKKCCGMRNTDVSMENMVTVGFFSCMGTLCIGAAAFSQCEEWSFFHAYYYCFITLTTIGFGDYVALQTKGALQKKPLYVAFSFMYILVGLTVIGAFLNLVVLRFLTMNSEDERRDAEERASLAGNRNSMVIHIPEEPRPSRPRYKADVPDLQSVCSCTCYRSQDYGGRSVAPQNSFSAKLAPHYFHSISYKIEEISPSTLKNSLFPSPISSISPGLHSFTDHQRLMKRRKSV
hERG rescue: shields human hERG channel from block by proarrhythmic agents; Q12809; CHO-hERG, FluxOR thallium flux, dofetilide IC70 present; activation (rescue from dofetilide block), less the hit threshold, % at 10 µM; actives 0.51% (n = 310,000); AID 1511;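 active = activation above the mean of controls blocked by dofetilide plus 5 SD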;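 also: thallium influx through hERG after potassium depolarization seen as dye fluorescence rise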
KCNK9 block conf: human KCNK9 inhibitor confirmation; AID 492992; shares compounds with KCNK9 block; actives 43% (n = 4,900); inhibition, % at 10 µM; HEK293 KCNK9 cells, FluxOR thallium flux fluorescence;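 active = thallium signal inhibited by more than 5 SD of the compound-free buffer control wells, on both duplicate plates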;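 also: 0% = assay buffer control wells without compound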
Kir2-1 spec: mouse Kir2.1 off-target activity of KCNK9 modulators | shares compounds with KCNK9 block | Kir2.1 cells, FluxOR thallium flux fluorescence | inhibition, % at 10 µM | actives 4% (n = 4,900) | AID 492993;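 active = thallium signal drop more than 5 SD beyond the mean of the no-compound control wells, seen in both duplicate plates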;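 also: signal is fluorescence rise after thallium addition divided by baseline fluorescence; plate controls were assay buffer only for no effect and full block by chlorpromazine control for full effect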
KCNK9 uninduced: non-induced cell nonspecific activity of KCNK9 modulators; actives 40% (n = 4,900); shares compounds with KCNK9 block; non-induced KCNK9-HEK293, FluxOR thallium flux; inhibition, % at 10 µM;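 active = thallium signal drop beyond 5 SD of the untreated control mean, on both duplicate plates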;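 also: plate controls were buffer only IC0 wells for no effect and SID17386958 at its maximal inhibitory level for full effect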
* hit, by the source's call. Most compounds without a hit are left out; they make up all but 3.1% or so of the library.

For COc1ccc(NS(=O)(=O)c2ccc3nc(COc4cccc5ccccc45)[nH]c3c2)cc1 the results were KCNK3 block inactive, KCNQ1 inh inactive, KCNQ1 act inactive, KCNK9 block inactive, hERG rescue -17, KCNK9 block conf inactive, Kir2-1 spec inactive and KCNK9 uninduced inactive.
Screening c1ccc(CN2CCN(c3nc(-c4ccccc4)nc4ccccc34)CC2)cc1 returned KCNK3 block inactive, KCNQ1 inh inactive, KCNQ1 act inactive, KCNK9 block -17*, hERG rescue -9, KCNK9 block conf 34%*, Kir2-1 spec inactive and KCNK9 uninduced 28%*.
For O=C(CCC(=O)N1CCOCC1)NCCc1ccccc1 the results were KCNK3 block inactive.
For CCOC(=O)C1(CCCc2ccccc2)CCN(C2CCSCC2)CC1 the results were KCNK3 block inactive, KCNQ1 inh inactive, KCNQ1 act inactive, KCNK9 block inactive, hERG rescue -13, KCNK9 block conf inactive, Kir2-1 spec inactive and KCNK9 uninduced inactive.
`O=C1C2CCCN2C(=S)N1c1cc(Cl)ccc1Cl` (centres undefined) gave KCNK3 block inactive.
Screening COc1ccc(S(=O)(=O)N2CCN(C(=O)c3ccc(C)o3)CC2)cc1 returned KCNK3 block inactive, KCNQ1 inh inactive, KCNQ1 act inactive, KCNK9 block inactive and hERG rescue -10.
CCC1=NN(C(=O)c2cccc(Br)c2)C(O)(c2ccc(Br)cc2)C1 (centres undefined) was read as KCNK3 block inactive, KCNQ1 inh 8*, KCNQ1 act inactive, KCNK9 block -10*, hERG rescue -14, KCNK9 block conf 42%*, Kir2-1 spec inactive and KCNK9 uninduced 26%*.
`Cc1ccc(C)c(NS(=O)(=O)c2cc(C(=O)Nc3ccccc3-c3ccccc3)ccc2Cl)c1` gave KCNK3 block inactive, KCNQ1 inh inactive, KCNQ1 act inactive, KCNK9 block -13*, hERG rescue -2, KCNK9 block conf 39%*, Kir2-1 spec inactive and KCNK9 uninduced 32%*.
For COc1cnc(-c2ccccn2)nc1Sc1ccc(F)cc1 the results were KCNK3 block inactive, KCNQ1 inh inactive, KCNQ1 act inactive, KCNK9 block inactive and hERG rescue -1.
For O=C(NC1CCS(=O)(=O)C1)c1cccc(Cl)c1 (centres undefined) the results were KCNK3 block inactive, KCNQ1 inh inactive, KCNQ1 act inactive, KCNK9 block inactive and hERG rescue -7.
For COc1ccc(NC(=O)C2CCCN(S(=O)(=O)c3ccc(Cl)cc3)C2)cc1OC (centres undefined) the results were KCNK3 block inactive, KCNQ1 inh inactive, KCNQ1 act inactive, KCNK9 block inactive and hERG rescue -8.
O=[N+]([O-])c1ccc(C(=S)N2CCC(Cc3ccccc3)CC2)cc1 was read as KCNK3 block inactive, KCNQ1 inh inactive, KCNQ1 act inactive, KCNK9 block -13*, hERG rescue -7, KCNK9 block conf inactive, Kir2-1 spec inactive and KCNK9 uninduced inactive.
For CC(NC(=O)COC(=O)c1ccc(CO)cc1)C1CC2CCC1C2 (centres undefined) the results were KCNK3 block inactive.
COCCN1C(=O)/C(=C/c2ccc(Oc3ccc([N+](=O)[O-])cn3)c(OC)c2)SC1=Nc1ccccc1 was read as KCNK3 block inactive, KCNQ1 inh inactive, KCNQ1 act inactive, KCNK9 block inactive, hERG rescue -7, KCNK9 block conf inactive, Kir2-1 spec inactive and KCNK9 uninduced inactive.
O=C(Nc1ccc(F)c(Cl)c1)c1cncs1 was read as KCNK3 block inactive, KCNQ1 inh inactive, KCNQ1 act inactive, KCNK9 block inactive and hERG rescue -2.
For O=C1Nc2ccc(Cl)cc2C(C#CC2CC2)(C(F)(F)F)O1 (centres undefined) the results were KCNK3 block inactive, KCNQ1 inh inactive, KCNQ1 act inactive, KCNK9 block -8.2*, hERG rescue -6, KCNK9 block conf 48%*, Kir2-1 spec inactive and KCNK9 uninduced 46%*.
Screening CC(C)C(NC(=O)c1ccccc1)C(=O)OCc1cc([N+](=O)[O-])cc2c1OCOC2 (centres undefined) returned KCNK3 block inactive, KCNQ1 inh inactive, KCNQ1 act inactive, KCNK9 block inactive and hERG rescue -8.
`Cc1ccnc(N2CCN(C(=O)CSc3nc4ccccc4nc3N3CCC(C)CC3)CC2)c1` gave KCNK3 block inactive, KCNQ1 inh inactive, KCNQ1 act inactive, KCNK9 block inactive, hERG rescue -14, KCNK9 block conf inactive, Kir2-1 spec inactive and KCNK9 uninduced inactive.
Screening C/C(=N\NC(=O)c1nn(C)c(C)c1Br)c1ccc(NC(=O)C2CCCC2)cc1 returned KCNK3 block inactive, KCNQ1 inh inactive, KCNQ1 act inactive, KCNK9 block -12*, hERG rescue -7, KCNK9 block conf 68%*, Kir2-1 spec inactive and KCNK9 uninduced inactive.
`O=C(O)c1ccccc1-c1ccccc1C(=O)Nc1ccc(-c2nc3cc(Cl)ccc3o2)cc1` gave KCNK3 block inactive, KCNQ1 inh inactive, KCNQ1 act inactive, KCNK9 block inactive, hERG rescue -17, KCNK9 block conf inactive, Kir2-1 spec inactive and KCNK9 uninduced inactive.
CN(CC(=O)Nc1ccc(F)c(Cl)c1)S(=O)(=O)c1ccc2c(c1)n(C)c(=O)c(=O)n2C was read as KCNK3 block inactive, KCNQ1 inh inactive, KCNQ1 act inactive, KCNK9 block inactive and hERG rescue -7.
`Cc1cc2nnc(SCC(=O)NCC(c3ccccc3)N(C)C)n2c2ccccc12` (centres undefined) gave KCNK3 block inactive, KCNQ1 inh inactive, KCNQ1 act inactive, KCNK9 block inactive and hERG rescue -11.
For CC(C)/C=C/C(=O)N1CCCC(N2CCN(c3ccccc3F)CC2)C1 (centres undefined) the results were KCNK3 block inactive, KCNQ1 inh inactive, KCNQ1 act inactive, KCNK9 block inactive, hERG rescue -6, KCNK9 block conf inactive, Kir2-1 spec inactive and KCNK9 uninduced inactive.
`CCOC(=O)[C@@H]1[C@H]2COc3ccc(Br)cc3[C@H]2N2C(=O)N(c3cccc(Cl)c3)C(=O)[C@]12C` gave KCNK3 block inactive, KCNQ1 inh inactive, KCNQ1 act inactive, KCNK9 block -11*, hERG rescue -8, KCNK9 block conf 73%*, Kir2-1 spec inactive and KCNK9 uninduced 28%*.
